# The source made the active and inactive calls. The calls are words filed in the database; no cut-off is given here.
# What was measured:
# [1] = system: Pseudomonas aeruginosa; experiment: Antibacterial activity against Pseudomonas aeruginosa clinical isolate after 18 to 24 hrs; format: functional
# [2] = biological target: T1, UDP-3-O-acyl-N-acetylglucosamine deacetylase (Pseudomonas aeruginosa (strain ATCC 15692 / PAO1 / 1C / PRS 101 / LMG12228), UniProt P47205); experiment: Inhibition of Pseudomonas aeruginosa LpxC using UDP-3-O-(R-hydroxydecanoyl)-N-acetylglucosamine as substrate preincubated for 30 mins followed by substrate addition measured after 20 mins by LC-MS/MS analysis
# T1 sequence (P47205 whole entry): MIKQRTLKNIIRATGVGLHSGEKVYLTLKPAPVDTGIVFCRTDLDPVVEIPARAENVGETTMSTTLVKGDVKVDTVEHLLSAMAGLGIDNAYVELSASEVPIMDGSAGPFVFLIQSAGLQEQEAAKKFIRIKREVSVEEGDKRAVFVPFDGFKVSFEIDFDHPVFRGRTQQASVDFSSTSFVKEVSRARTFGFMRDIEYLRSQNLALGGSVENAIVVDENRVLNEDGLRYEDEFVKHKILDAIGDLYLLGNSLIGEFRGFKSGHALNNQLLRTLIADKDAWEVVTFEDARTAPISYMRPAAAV
# [3] = system: Pseudomonas aeruginosa; experiment: Antibacterial activity against Pseudomonas aeruginosa PAO1 K767 after 18 to 24 hrs; format: functional
# Procedure, shortened: (§1)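 Broth MIC per CLSI guidelines in cation-adjusted Mueller Hinton broth. Compounds were dissolved and serially diluted in DMSO (carbapenems in water) before addition to plates. Incubation was at 37 °C for 18−24 h. MIC is the lowest concentration preventing visible growth. MIC50/MIC90 are the concentrations inhibiting 50% or 90% of isolates tested.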
# [4] = system: Pseudomonas aeruginosa; experiment: Antibacterial activity against mexAB-oprM deficient Pseudomonas aeruginosa K1119 after 18 to 24 hrs; format: functional; procedure, shortened: as §1
# [5] = system: Pseudomonas aeruginosa; experiment: Antibacterial activity against hypersusceptible Pseudomonas aeruginosa Z61 after 18 to 24 hrs; format: functional; procedure, shortened: as §1
# [6] = Cytotoxicity against human K562 cells assessed as reduction in cell viability after 72 hrs by WST1 assay; format: cell-based
# Procedure, shortened: (§2)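 Cells were grown and assayed in medium with 10% heat-inactivated FBS and exposed to compound for 72 h. Metabolic activity was read as WST-1 cleavage to formazan at A450, with puromycin as positive control. CC50 (50% reduction in viability) was calculated from dose-response curves.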
# [7] = Protein binding in mouse plasma; format: ADME, cell-free; details: read-out: PPB (converted)
# [8] = Protein binding in rat plasma; format: ADME, cell-free; details: read-out: PPB (converted)
# [9] = Protein binding in human plasma; format: ADME, cell-free; details: read-out: PPB (converted)
# [10] = Solubility of the compound at pH 6.8 by high throughput screening assay; format: physicochemical; details: buffer, read-out: solubility
# [11] = Cytotoxicity against human HepG2 cells assessed as reduction in cell viability after 72 hrs by WST1 assay; format: cell-based; procedure, shortened: as §2
# [12] = system: Pseudomonas aeruginosa; experiment: Antibacterial activity against Pseudomonas aeruginosa NB52001 after 18 to 24 hrs; format: functional; procedure, shortened: as §1
# [13] = system: Pseudomonas aeruginosa; experiment: Antibacterial activity against Pseudomonas aeruginosa NB52096 after 18 to 24 hrs; format: functional; procedure, shortened: as §1
# [14] = system: Acinetobacter baumannii; experiment: Antibacterial activity against Acinetobacter baumannii NB48015 after 18 to 24 hrs; format: functional; procedure, shortened: as §1
# [15] = system: Alcaligenes; experiment: Antibacterial activity against Alcaligenes xylosus NB56002 after 18 to 24 hrs; format: functional; procedure, shortened: as §1
# [16] = system: Burkholderia cepacia; experiment: Antibacterial activity against Burkholderia cepacia NB49016 after 18 to 24 hrs; format: functional; procedure, shortened: as §1
# [17] = system: Stenotrophomonas maltophilia; experiment: Antibacterial activity against Stenotrophomonas maltophilia NB55011 after 18 to 24 hrs; format: functional; procedure, shortened: as §1
# [18] = system: Klebsiella aerogenes; experiment: Antibacterial activity against Enterobacter aerogenes NB24004 after 18 to 24 hrs; format: functional; procedure, shortened: as §1
# [19] = system: Escherichia coli; experiment: Antibacterial activity against Escherichia coli NB27047 after 18 to 24 hrs; format: functional; procedure, shortened: as §1
# [20] = system: Klebsiella pneumoniae; experiment: Antibacterial activity against Klebsiella pneumoniae NB29018 after 18 to 24 hrs; format: functional; procedure, shortened: as §1
# [21] = system: Klebsiella oxytoca; experiment: Antibacterial activity against Klebsiella oxytoca NB30007 after 18 to 24 hrs; format: functional; procedure, shortened: as §1
# [22] = system: Proteus mirabilis; experiment: Antibacterial activity against Proteus mirabilis NB32022 after 18 to 24 hrs; format: functional; procedure, shortened: as §1
# [23] = biological target: Histone deacetylase 1 (Homo sapiens, UniProt Q13547); experiment: Inhibition of human HDAC1
# Histone deacetylase 1, sequence (Q13547 whole entry): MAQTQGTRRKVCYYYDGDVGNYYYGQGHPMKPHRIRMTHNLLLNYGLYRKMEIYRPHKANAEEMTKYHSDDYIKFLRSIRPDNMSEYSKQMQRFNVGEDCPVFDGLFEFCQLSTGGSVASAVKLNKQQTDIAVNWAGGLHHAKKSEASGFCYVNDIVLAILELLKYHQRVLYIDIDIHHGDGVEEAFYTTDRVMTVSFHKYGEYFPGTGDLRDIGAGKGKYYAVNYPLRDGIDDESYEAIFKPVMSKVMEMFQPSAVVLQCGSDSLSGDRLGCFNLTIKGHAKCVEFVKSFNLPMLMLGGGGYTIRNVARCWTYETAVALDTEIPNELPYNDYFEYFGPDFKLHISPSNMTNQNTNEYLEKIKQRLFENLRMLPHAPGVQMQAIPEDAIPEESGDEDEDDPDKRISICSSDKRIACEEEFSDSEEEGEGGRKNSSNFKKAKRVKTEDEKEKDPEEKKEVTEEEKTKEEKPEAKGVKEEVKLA
# [24] = biological target: Histone deacetylase 2 (Homo sapiens, UniProt Q92769); experiment: Inhibition of human HDAC2
# [25] = biological target: Histone deacetylase 3 (Homo sapiens, UniProt O15379); experiment: Inhibition of human HDAC3
# Histone deacetylase 3, sequence (O15379 whole entry): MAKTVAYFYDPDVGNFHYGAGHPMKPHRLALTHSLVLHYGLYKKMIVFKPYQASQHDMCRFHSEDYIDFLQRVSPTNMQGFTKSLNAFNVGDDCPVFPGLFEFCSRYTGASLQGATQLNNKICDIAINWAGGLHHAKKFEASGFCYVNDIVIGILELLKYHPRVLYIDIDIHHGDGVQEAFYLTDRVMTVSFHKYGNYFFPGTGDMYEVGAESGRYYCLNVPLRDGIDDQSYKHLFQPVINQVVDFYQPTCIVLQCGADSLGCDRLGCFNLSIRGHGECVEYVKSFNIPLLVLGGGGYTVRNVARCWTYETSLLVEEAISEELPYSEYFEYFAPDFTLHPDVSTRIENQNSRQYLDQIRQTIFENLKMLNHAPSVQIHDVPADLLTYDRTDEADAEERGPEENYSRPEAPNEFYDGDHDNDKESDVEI
# [26] = biological target: Histone deacetylase 4 (Homo sapiens, UniProt P56524); experiment: Inhibition of human HDAC4
# Histone deacetylase 4, sequence (P56524 whole entry): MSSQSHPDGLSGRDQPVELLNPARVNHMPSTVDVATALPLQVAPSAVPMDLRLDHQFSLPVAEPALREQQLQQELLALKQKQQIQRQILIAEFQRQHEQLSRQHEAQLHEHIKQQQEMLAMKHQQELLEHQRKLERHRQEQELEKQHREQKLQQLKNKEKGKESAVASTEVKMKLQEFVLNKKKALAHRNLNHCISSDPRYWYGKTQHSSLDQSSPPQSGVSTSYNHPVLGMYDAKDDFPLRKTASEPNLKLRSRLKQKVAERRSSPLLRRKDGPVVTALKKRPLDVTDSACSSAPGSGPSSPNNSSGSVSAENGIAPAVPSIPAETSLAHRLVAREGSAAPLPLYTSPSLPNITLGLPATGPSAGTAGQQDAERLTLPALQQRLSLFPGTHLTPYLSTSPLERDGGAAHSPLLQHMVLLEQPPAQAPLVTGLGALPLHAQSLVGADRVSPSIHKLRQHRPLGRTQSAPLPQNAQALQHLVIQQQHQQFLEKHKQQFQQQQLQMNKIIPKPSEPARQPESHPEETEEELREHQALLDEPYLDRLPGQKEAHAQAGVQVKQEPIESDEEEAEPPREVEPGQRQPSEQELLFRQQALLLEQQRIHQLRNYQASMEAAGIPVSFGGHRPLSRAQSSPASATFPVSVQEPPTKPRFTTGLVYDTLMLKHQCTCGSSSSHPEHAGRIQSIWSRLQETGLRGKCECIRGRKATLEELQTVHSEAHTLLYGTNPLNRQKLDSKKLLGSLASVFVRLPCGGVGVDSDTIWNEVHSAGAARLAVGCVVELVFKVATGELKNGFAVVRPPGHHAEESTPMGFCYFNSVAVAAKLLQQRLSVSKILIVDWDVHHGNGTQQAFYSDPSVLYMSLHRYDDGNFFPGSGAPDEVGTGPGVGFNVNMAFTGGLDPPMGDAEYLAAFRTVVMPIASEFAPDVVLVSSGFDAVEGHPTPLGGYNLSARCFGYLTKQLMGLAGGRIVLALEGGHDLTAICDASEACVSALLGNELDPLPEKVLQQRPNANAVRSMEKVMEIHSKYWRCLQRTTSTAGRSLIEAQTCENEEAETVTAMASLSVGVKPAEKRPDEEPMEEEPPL
# [27] = biological target: Histone deacetylase 5 (Homo sapiens, UniProt Q9UQL6); experiment: Inhibition of human HDAC5
# [28] = biological target: Protein deacetylase HDAC6 (Homo sapiens, UniProt Q9UBN7); experiment: Inhibition of human HDAC6
# [29] = biological target: Histone deacetylase 7 (Homo sapiens, UniProt Q8WUI4); experiment: Inhibition of human HDAC7
# Histone deacetylase 7, sequence (Q8WUI4 whole entry): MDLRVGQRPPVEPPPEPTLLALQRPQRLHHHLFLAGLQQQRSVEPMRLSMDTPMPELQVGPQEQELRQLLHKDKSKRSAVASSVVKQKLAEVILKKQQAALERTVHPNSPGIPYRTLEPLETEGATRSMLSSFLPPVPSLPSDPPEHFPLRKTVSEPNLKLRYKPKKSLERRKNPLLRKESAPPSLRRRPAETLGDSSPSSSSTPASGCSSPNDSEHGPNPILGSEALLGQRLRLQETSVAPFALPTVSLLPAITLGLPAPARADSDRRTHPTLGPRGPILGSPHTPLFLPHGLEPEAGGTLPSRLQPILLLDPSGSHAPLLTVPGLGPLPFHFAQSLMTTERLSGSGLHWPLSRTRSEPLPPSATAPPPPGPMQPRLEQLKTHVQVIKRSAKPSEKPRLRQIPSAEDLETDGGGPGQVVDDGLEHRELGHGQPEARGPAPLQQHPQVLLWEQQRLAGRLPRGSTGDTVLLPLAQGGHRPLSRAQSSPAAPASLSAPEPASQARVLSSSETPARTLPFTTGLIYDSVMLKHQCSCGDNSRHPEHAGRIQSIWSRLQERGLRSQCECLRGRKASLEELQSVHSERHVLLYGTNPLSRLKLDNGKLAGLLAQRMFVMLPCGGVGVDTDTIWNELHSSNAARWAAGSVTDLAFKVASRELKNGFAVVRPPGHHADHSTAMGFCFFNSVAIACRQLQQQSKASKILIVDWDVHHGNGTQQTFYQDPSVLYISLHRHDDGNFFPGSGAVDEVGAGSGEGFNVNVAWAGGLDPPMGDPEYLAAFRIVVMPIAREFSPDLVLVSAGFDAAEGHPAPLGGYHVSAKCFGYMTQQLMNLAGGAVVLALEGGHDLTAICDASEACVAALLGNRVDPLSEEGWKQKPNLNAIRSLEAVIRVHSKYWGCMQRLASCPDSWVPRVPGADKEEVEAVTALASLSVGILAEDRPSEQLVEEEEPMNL
# [30] = biological target: Histone deacetylase 8 (Homo sapiens, UniProt Q9BY41); experiment: Inhibition of human HDAC8
# Histone deacetylase 8, sequence (Q9BY41 whole entry): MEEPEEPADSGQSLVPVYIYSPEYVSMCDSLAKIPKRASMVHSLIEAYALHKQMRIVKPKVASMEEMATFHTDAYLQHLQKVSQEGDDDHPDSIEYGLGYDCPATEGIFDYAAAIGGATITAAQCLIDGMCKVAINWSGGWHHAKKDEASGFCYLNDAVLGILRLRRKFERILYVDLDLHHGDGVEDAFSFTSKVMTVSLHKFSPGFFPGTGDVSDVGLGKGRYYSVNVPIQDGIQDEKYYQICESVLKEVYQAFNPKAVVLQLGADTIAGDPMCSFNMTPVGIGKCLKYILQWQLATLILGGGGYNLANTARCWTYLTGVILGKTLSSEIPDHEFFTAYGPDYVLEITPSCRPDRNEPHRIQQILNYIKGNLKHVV
# [31] = biological target: Histone deacetylase 9 (Homo sapiens, UniProt Q9UKV0); experiment: Inhibition of human HDAC9
# Histone deacetylase 9, sequence (Q9UKV0 whole entry): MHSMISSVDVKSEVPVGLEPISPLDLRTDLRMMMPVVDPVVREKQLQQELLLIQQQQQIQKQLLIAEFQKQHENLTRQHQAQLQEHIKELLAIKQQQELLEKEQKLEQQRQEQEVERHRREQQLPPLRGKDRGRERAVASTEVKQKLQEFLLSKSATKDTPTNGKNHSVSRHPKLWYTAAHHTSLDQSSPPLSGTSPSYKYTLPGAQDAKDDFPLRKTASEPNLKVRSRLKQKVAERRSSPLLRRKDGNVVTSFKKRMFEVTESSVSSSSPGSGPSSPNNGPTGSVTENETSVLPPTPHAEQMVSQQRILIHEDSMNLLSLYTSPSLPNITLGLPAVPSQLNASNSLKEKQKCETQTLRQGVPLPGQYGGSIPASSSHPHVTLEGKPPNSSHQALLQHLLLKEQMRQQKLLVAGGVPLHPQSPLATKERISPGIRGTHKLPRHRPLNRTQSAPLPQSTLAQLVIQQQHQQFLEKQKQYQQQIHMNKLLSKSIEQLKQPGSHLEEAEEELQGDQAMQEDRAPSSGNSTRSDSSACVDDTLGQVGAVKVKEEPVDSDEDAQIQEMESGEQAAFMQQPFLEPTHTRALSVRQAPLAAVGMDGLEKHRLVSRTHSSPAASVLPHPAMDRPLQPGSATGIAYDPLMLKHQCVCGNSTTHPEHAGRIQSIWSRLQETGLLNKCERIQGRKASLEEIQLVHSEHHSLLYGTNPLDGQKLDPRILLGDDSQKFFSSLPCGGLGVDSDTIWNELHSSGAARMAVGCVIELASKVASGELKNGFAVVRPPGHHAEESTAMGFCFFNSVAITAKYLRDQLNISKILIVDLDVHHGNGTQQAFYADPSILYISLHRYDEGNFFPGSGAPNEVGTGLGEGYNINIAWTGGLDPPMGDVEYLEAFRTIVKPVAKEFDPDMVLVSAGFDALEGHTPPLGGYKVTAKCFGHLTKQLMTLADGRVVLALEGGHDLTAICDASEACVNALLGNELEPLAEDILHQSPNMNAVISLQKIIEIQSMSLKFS
# [32] = biological target: Polyamine deacetylase HDAC10 (Homo sapiens, UniProt Q969S8); experiment: Inhibition of human HDAC10
# Polyamine deacetylase HDAC10, sequence (Q969S8 whole entry): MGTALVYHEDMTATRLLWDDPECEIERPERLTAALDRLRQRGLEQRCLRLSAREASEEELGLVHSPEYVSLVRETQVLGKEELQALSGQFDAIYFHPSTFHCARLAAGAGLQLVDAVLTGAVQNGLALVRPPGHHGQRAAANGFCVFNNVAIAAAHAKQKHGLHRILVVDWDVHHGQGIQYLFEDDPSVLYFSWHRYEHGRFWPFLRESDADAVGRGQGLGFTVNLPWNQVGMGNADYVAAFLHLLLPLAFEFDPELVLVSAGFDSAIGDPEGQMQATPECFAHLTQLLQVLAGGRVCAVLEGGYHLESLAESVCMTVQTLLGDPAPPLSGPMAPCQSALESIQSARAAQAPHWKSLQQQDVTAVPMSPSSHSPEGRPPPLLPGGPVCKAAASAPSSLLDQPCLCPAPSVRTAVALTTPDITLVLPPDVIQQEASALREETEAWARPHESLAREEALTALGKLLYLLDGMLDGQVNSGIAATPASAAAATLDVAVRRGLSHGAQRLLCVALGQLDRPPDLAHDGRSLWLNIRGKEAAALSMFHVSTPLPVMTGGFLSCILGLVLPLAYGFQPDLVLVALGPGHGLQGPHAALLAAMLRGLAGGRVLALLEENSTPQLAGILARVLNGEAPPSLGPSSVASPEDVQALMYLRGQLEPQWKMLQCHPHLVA
# [33] = biological target: Histone deacetylase 11 (Homo sapiens, UniProt Q96DB2); experiment: Inhibition of human HDAC11
# [34] = system: Escherichia coli; experiment: Antibacterial activity against efflux pump deficient Escherichia coli after 18 to 24 hrs; format: functional
# Procedure, shortened: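 MIC per CLSI guidelines. Strains grown in cation-adjusted Mueller Hinton broth. Compounds dissolved in DMSO and serially diluted in DMSO (carbapenems in water) before addition to microtiter plates. Incubation at 37 °C for 18−24 h. MIC is the lowest concentration preventing visible growth.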
# [35] = system: Pseudomonas aeruginosa; experiment: Antibacterial activity against Pseudomonas aeruginosa ATCC 27853 in CD1 mouse thigh infection model assessed as reduction in bacterial burden in thigh at 160 to 320 mg/kg, iv administered at 2 hrs post infection measured after 24 hrs
# [36] = system: Pseudomonas aeruginosa; experiment: Antibacterial activity against Pseudomonas aeruginosa clinical isolate infected in iv dosed BalbC mouse neutropenic model assessed as concentration required to show bacterial stasis in lung administered as bid at 2 and 8 hrs post infection measured after 24 hrs
# [37] = system: Pseudomonas aeruginosa; experiment: Antibacterial activity against Pseudomonas aeruginosa clinical isolate infected in iv dosed BalbC mouse neutropenic model assessed as concentration required to show reduction in bacterial burden in lung of 2 log below stasis administered as bid at 2 and 8 hrs post infection measured after 24 hrs
compound,measurement,setting,value
NC[C@H]1O[C@H](O[C@H]2[C@H](O)[C@@H](O[C@H]3O[C@H](CO)[C@@H](O)[C@H](N)[C@H]3O)[C@H](N)C[C@@H]2N)[C@H](N)C[C@@H]1O [TOBRAMYCIN],MIC50,[1],2 µg/mL
same,MIC90,[1],> 128 µg/mL
CC#CCOc1ccc(C(=O)N[C@H](C(=O)NO)[C@H](N)C2CC2)cc1,IC50,[2],362 nM
same,MIC,[3],32 µg/mL
same,MIC,[4],2 µg/mL
same,MIC,[5],4 µg/mL
CC#CCOc1ccc(C(=O)N[C@H](C(=O)NO)[C@H](N)C(C)C)cc1,IC50,[2],900 nM
same,MIC,[3],> 128 µg/mL
same,MIC,[4],16 µg/mL
same,MIC,[5],32 µg/mL
CCN1CCN(C(=O)N[C@@H](C(=O)N[C@@H]2C(=O)N3[C@@H]2SC(C)(C)[C@@H]3C(=O)O)c2ccccc2)C(=O)C1=O [PIPERACILLIN],MIC50,[1],32 µg/mL
same,MIC90,[1],> 128 µg/mL
C[C@@H](N)[C@H](NC(=O)COc1ccc(N2CCCC2=O)cc1)C(=O)NO,IC50,[2],342 nM
same,MIC,[3],> 128 µg/mL
same,MIC,[4],> 128 µg/mL
same,MIC,[5],> 128 µg/mL
CC#CCOc1ccc(C(=O)N[C@@H](C(=O)NO)C(C)(C)N)cc1,MIC,[3],16 µg/mL
same,MIC,[4],2 µg/mL
same,MIC,[5],4 µg/mL
CC[C@H]1OC(=O)[C@H](C)[C@@H](O[C@H]2C[C@@](C)(OC)[C@@H](O)[C@H](C)O2)[C@H](C)[C@@H](O[C@@H]2O[C@H](C)C[C@H](N(C)C)[C@H]2O)[C@](C)(O)C[C@@H](C)CN(C)[C@H](C)[C@@H](O)[C@]1(C)O [AZITHROMYCIN],MIC50,[1],16 µg/mL
same,MIC90,[1],> 128 µg/mL
C[C@@H](N)[C@H](NC(=O)c1ccc(C#Cc2ccccc2)cc1)C(=O)NO,IC50,[2],3.56 nM
same,MIC,[3],1 µg/mL
same,MIC,[4],0.25 µg/mL
same,MIC,[5],0.25 µg/mL
same,CC50 at 72 h,[6],29.5 µM
same,fraction unbound,[7],0.086
same,fraction unbound,[8],0.072
same,fraction unbound,[9],0.081
NCC[C@H](O)C(=O)N[C@@H]1C[C@H](N)[C@@H](O[C@H]2O[C@H](CN)[C@@H](O)[C@H](O)[C@H]2O)[C@H](O)[C@H]1O[C@H]1O[C@H](CO)[C@@H](O)[C@H](N)[C@H]1O [AMIKACIN],MIC50,[1],16 µg/mL
same,MIC90,[1],> 128 µg/mL
C[C@@H](O)[C@H]1C(=O)N2C(C(=O)O)=C(S[C@@H]3CN[C@H](C(=O)N(C)C)C3)[C@H](C)[C@H]12 [MEROPENEM],MIC50,[1],2 µg/mL
same,MIC90,[1],32 µg/mL
CC#CCOc1ccc(C(=O)N[C@H](C(=O)NO)[C@@H](C)N)cc1,IC50,[2],19.7 nM
same,MIC,[3],2 µg/mL
same,MIC,[4],0.25 µg/mL
same,MIC,[5],0.5 µg/mL
same,solubility,[10],295 µg/mL
same,CC50 at 72 h,[6],> 419 µM
same,CC50 at 72 h,[11],> 419 µM
C[C@@H](N)[C@H](NC(=O)c1ccc(OC(C)(C)C)cc1)C(=O)NO,IC50,[2],268 nM
same,MIC,[3],32 µg/mL
same,MIC,[4],1 µg/mL
same,MIC,[5],4 µg/mL
CCc1ccc(-c2ccc(C(=O)N[C@H](C(=O)NO)[C@@H](C)NCC(=O)O)cc2)cc1,IC50,[2],1 nM
same,MIC,[3],128 µg/mL
same,MIC,[4],1 µg/mL
same,MIC,[5],32 µg/mL
CC#CCOc1ccc(C(=O)N[C@H](C(=O)NO)C(C)(C)N)cc1,MIC,[3],0.5 µg/mL
same,MIC,[4],0.06 µg/mL
same,MIC,[5],0.25 µg/mL
same,MIC,[12],1 µg/mL
same,MIC,[13],2 µg/mL
same,MIC,[14],> 128 µg/mL
same,MIC,[15],16 µg/mL
same,MIC,[16],32 µg/mL
same,MIC,[17],32 µg/mL
same,MIC,[18],> 128 µg/mL
same,MIC,[19],64 µg/mL
same,MIC,[20],16 µg/mL
same,MIC,[21],16 µg/mL
same,MIC,[22],64 µg/mL
same,solubility,[10],> 327 µg/mL
same,CC50 at 72 h,[6],> 295 µM
same,CC50 at 72 h,[11],> 295 µM
same,IC50,[23],> 30 µM
same,IC50,[24],> 30 µM
same,IC50,[25],> 30 µM
same,IC50,[26],> 30 µM
same,IC50,[27],> 30 µM
same,IC50,[28],> 30 µM
same,IC50,[29],> 30 µM
same,IC50,[30],> 30 µM
same,IC50,[31],> 30 µM
same,IC50,[32],> 30 µM
same,IC50,[33],> 30 µM
same,fraction unbound,[7],0.772
same,fraction unbound,[8],0.779
same,fraction unbound,[9],0.193
same,MIC50,[1],1 µg/mL
same,MIC90,[1],2 µg/mL
same,MIC,[34],1 to 2 µg/mL
same,Activity,[35],Active
same,Activity,[36],7.1 mg/kg/day
same,Activity,[37],20 mg/kg/day
O=C(O)c1cn(C2CC2)c2cc(N3CCNCC3)c(F)cc2c1=O [CIPROFLOXACIN],MIC,[14],0.5 µg/mL
same,MIC,[15],2 µg/mL
same,MIC,[16],0.5 µg/mL
same,MIC,[17],0.5 µg/mL
same,MIC,[18],> 16 µg/mL
same,MIC,[21],≤ 0.03 µg/mL
same,MIC,[22],≤ 0.03 µg/mL
